Rows were chosen to be rich in hits. Some 2.5% of all compounds tested hit in one or more screens of this group.
ADAM10 inh – inhibitors of human ADAM10; O14672; recombinant ADAM10, EDANS/DABCYL FRET peptide cleavage, 3 h; inhibition, % at 7 µM; 370,000 tested, 0.62% active;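 active = inhibition above a per-campaign cutoff equal to the mean of compounds falling between control-based bounds plus 3 SD, cut at about 20% in these data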
NR2E3 ag-1 – agonists of human nuclear receptor NR2E3; Q9Y5X4; GST-NR2E3/biotin-RetCOR TR-FRET, 1536-well; inhibition of corepressor binding, % at 4.78 µM; 320,000 tested, 0.12% active; AID 2300;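 active = percent inhibition above the cutoff of mean plus 3 SD of all tested compounds, set per screening campaign, cut at about 20% in these data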
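Test system – NR2E3–RetCOR corepressor complex · Quantity – NR2E3 fusion 1.35 nM · Buffer or medium – Tris pH 7.5 · Incubation – Compound–protein incubation for 5 h at 4 °C · Technique – TR-FRET, Eu(K)-anti-GST donor, streptavidin-D2 acceptor, ex 340, em 617/671 nm · Evaluation – percent inhibition of 671/617 nm emission ratio versus biotin and DMSO controls · Plate – 1536-well format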
ADAM17 inh – ADAM17 inhibition, QFRET primary screen; AID 720648; inhibition, % at 6.95 µM; 370,000 tested, 0.83% active; P78536; recombinant ADAM17, EDANS/DABCYL FRET peptide cleavage;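 active = inhibition above the mean of compounds lying between control limits plus 3 SD, set per campaign, cut at about 8.5% in these data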
NR2E3 ag-2 – agonists of human NR2E3 nuclear receptor | inhibition of corepressor binding, % at 3.98 µM | 360,000 tested, 0.35% active | CHO-S Gal4-NCOR/VP16-NR2E3 two-hybrid, luciferase | Q9Y5X4;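 active = inhibition above the mean of all tested compounds plus 3 SD, cut at about 70% in these data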;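 also: higher means lower luciferase signal from less NR2E3 corepressor binding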
KLK7 zymogen act – proKLK7 (human) activation, primary screen; P49862; purified proKLK7, EDANS-DABCYL substrate fluorescence; 100% is mature enzyme control, 0% vehicle; activation, % at 7 µM; 370,000 tested, 0.9% active; AID 652039;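 active = activation above the mean of all tested compounds plus 3 SD, computed per campaign excluding outliers beyond control limits, cut at about 13% in these data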
Target sequence (P49862 whole entry, looked up): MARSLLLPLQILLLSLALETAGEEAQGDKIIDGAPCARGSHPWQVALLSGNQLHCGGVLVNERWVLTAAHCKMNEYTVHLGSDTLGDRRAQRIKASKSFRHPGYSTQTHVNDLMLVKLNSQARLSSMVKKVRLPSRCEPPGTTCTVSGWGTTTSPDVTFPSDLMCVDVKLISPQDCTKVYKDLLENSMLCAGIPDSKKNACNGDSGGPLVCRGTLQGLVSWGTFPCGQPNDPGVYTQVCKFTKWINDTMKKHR
JMJD2C inh – inhibitors of human GASC-1 (JMJD2C) demethylase; Q9H3R0; GST-JMJD2C(1-420) H3K9me3 demethylation, DELFIA europium; inhibition, % at 2.35 µM; 330,000 tested, 0.069% active; AID 2099;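 active = more than half of a compound's replicate wells show inhibition beyond 50%, single wells judged on their own value; inconclusive = some, but no more than half, of replicates pass 50% inhibition; inactive = no replicate passes 50% inhibition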;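 also: signal counts dimethyl H3K9 product captured on neutravidin plate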
Target sequence (Q9H3R0 1-420 limits assumed): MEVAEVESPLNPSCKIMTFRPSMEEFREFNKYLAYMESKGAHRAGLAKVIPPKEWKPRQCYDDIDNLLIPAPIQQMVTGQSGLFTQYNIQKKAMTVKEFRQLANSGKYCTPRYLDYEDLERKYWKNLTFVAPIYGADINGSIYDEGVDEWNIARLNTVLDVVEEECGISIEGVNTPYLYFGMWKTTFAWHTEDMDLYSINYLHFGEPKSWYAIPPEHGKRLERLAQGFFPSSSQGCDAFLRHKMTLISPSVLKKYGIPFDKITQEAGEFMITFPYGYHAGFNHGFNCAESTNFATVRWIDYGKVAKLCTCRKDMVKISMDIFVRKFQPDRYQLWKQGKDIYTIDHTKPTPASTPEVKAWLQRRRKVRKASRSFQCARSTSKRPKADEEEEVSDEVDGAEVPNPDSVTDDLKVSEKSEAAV
proKLK7 act conf – confirmation of human kallikrein-7 zymogen activators; 3,200 tested, 68% active; shares compounds with KLK7 zymogen act; purified proKLK7, EDANS-DABCYL substrate fluorescence; scaled: vehicle 0, mature enzyme 100; activation, % at 7 µM; AID 686949;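 active = activation, as change over the incubation, above the mean of all tested compounds plus 3 SD, cut at about 13% in these data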
EDANS-DABCYL int – fluorescence interference counter-screen for KLK7 activators. shares compounds with KLK7 zymogen act. activation, % at 7 µM. EDANS-DABCYL substrate fluorescence interference, no enzyme, 4 h; solvent 0%, active enzyme control 100%. 3,200 tested, 80% active;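 active = activation above the all-compound mean plus 3 SD, ignoring values outside control-based bounds, cut at about 4.8% in these data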;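 also: value is the 4 h activation minus the activation read at time zero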
A number is an active result; n = inactive; u = inconclusive; x = no result given.

SMILES	ADAM10 inh	NR2E3 ag-1	ADAM17 inh	NR2E3 ag-2	KLK7 zymogen act	JMJD2C inh	proKLK7 act conf	EDANS-DABCYL int
C[C@H](O)[C@@H]1C(=O)N2CCc3c([nH]c4cccc(-c5ccccc5)c34)[C@@H]2C[C@@H]1N(C)CC1CCCCC1	n	x	n	x	n	x	x	x
O=C(Nc1nc(-c2cccs2)cs1)c1ccc(S(=O)(=O)N2CCCC2)cc1	n	n	n	n	n	n	x	x
OC(c1ccccc1)(c1nc(/C=C/c2ccc(C(F)(F)F)cc2)cs1)C(F)(F)F (stereo unspecified)	n	x	n	n	n	x	x	x
CC1(C(=O)NS(=O)(=O)c2ccccc2C(F)(F)F)CCN1C(=O)CCC1CCCC1 (stereo unspecified)	n	x	n	n	n	x	x	x
CSc1ccccc1NC(=O)COC(=O)c1ccc(-n2nc(C)cc2C)cc1	n	x	n	n	n	n	x	x
CCOCCCNC(=O)Cn1cnc2c(cnn2-c2ccc(C)c(C)c2)c1=O	n	n	n	n	n	n	x	x
CC(=O)N(C1=C(N2CCOCC2)C(=O)c2ccccc2C1=O)c1ccc(C(=O)O)cc1	n	n	n	n	n	n	x	x
CCCN1CCN(C(=O)c2cc3c(s2)-c2ccccc2OC3)CC1	n	n	n	n	66	n	n	84
Cc1ccc2cc3cc(C(=O)NCCCN4CCCC4)oc3nc2c1	n	n	n	n	n	n	x	x
CCOc1ccc(N(CC(=O)NCc2ccccc2Cl)S(=O)(=O)c2c(C)noc2C)cc1	n	n	n	n	n	n	x	x
C[C@H](O)[C@@H]1C(=O)N2CCc3c([nH]c4c(-c5ccccc5)cccc34)[C@@H]2C[C@@H]1N(C)C(=O)NC1CCCCC1	n	x	n	x	n	x	x	x
Cc1c(Cl)c(=O)oc2cc(OC(C)C)ccc12	n	n	n	n	15	n	n	n
CCN1C(=O)[C@@H]2[C@@H](c3ccc(SC4CCCCC4)c(OC)c3)N3CCCC[C@@]3(C(=O)OC)[C@@H]2C1=O	n	x	n	n	n	x	x	x
O=C1c2ccccc2NC(c2ccccc2F)N1NS(=O)(=O)c1ccccc1 (stereo unspecified)	n	n	n	n	19	n	n	6.8
CCOc1ccc(/C(O)=C2/C(=O)C(=O)N(c3ccccn3)C2c2ccc(C)cc2)c(C)c1 (stereo unspecified)	n	n	n	n	17	n	32	32
O=C(CNS(=O)(=O)/C=C/c1ccccc1)OC1CCOC1=O (stereo unspecified)	n	n	n	n	n	n	x	x
Cc1nn(C)c(C)c1NS(=O)(=O)c1ccccc1Cl	n	n	n	n	n	n	x	x
COc1ccc(OC)c(/C=N/NC(=O)c2ccc(=O)[nH]n2)c1	n	n	n	n	15.5	n	17.4	19.9
CC(C)OCCCn1c(-c2ccco2)nc2nc3ccccc3nc21	n	n	n	n	n	n	x	x
c1cn2cc(-c3ccc(CN4CCOCC4)cc3)ccc2n1	n	x	n	n	n	x	x	x
CC1(C)CC2CC(C)(CN2S(=O)(=O)c2ccc(F)cc2F)C1 (stereo unspecified)	n	n	n	n	n	n	x	x
CC(C)C(=O)OCCCN1C(=O)CCC12CCC(c1ccccc1)CC2 (stereo unspecified)	n	x	n	x	n	x	x	x
CC1=C(C(=O)Nc2ccccn2)C(c2cccnc2)n2nnnc2N1 (stereo unspecified)	n	n	n	n	20.9	n	n	5.8
CCOc1ccc(N=Cc2ccc(N(C)C)cc2)c(O)c1	x	x	x	n	x	x	x	x
CSc1nc2ccsc2c(=O)n1-c1ccccn1	n	n	n	n	n	n	x	x
SMILES	ADAM10 inh	NR2E3 ag-1	ADAM17 inh	NR2E3 ag-2	KLK7 zymogen act	JMJD2C inh	proKLK7 act conf	EDANS-DABCYL int
COc1cccc(-c2nnc(SCC(=O)Nc3ccc(OCc4ccccc4)cc3)n2Cc2ccco2)c1	n	x	n	x	n	x	x	x
CCOC(=O)C1(C)CCN1C(=O)c1ccc(Cl)nc1 (stereo unspecified)	n	x	n	n	n	x	x	x
COCCNC(=S)N(C)[C@H]1C[C@H]2c3[nH]c4c(-c5cccc(C)c5)cccc4c3CCN2C[C@H]1[C@H](C)O	n	x	n	x	n	x	x	x
COc1ccccc1NS(=O)(=O)c1cccc(N2CC(O)=C(c3ccccc3)C2=N)c1	n	n	n	n	n	n	x	x
Cn1c2ccccc2c(=O)c2ccc(F)cc21	n	n	n	n	13	n	50	44
CCOc1ccc(-c2cc(C(=O)N3CCCC3)c3ccccc3n2)cc1	x	n	x	n	x	n	x	x
COc1ccc(-c2cn3cc(C(=O)NN)ccc3n2)cc1	n	n	n	n	40	n	n	10.0
O=C(O)CCCNC(=O)CC1S/C(=N/N=C/c2ccccc2O)NC1=O (stereo unspecified)	n	n	n	n	25	n	27	34
C=CCN1C(=O)[C@@H](CC(=O)NCCc2ccccc2OC)[C@]2(C(=O)OCC)CCCCC/C=C/12	n	x	n	x	n	x	x	x
Brc1ccc(OCc2nc(-c3ccccn3)n[nH]2)cc1	n	n	n	n	n	n	x	x
Cc1cccc(-n2c(O)c(C=Nc3ccccc3)c3ccccc3c2=O)n1	n	n	n	n	17	n	15	16
COc1ccc(NC(=O)CSc2nc(O)cc(=O)n2-c2ccccc2)cc1	n	x	n	n	n	n	x	x
COc1ccc(-c2coc3c(CN4CCOCC4)c(O)ccc3c2=O)cc1	n	n	n	n	52	n	50	56
Cc1ccc(-n2c(C)nnc2SCC(=O)NNC(=O)c2ccco2)cc1	n	n	n	n	n	n	x	x
O=C(NCCCO)c1cc2c(cn1)[nH]c1ccccc12	n	x	n	n	14	n	n	7.6
CCC1NC(C(=O)O)Cc2c1[nH]c1ccccc21 (stereo unspecified)	n	n	n	n	36	u	n	9.8
COC(=O)C1=NN(c2cccc3ccccc23)C2C(=O)N(c3ccccc3OC)C(=O)C12 (stereo unspecified)	n	n	n	n	n	n	x	x
Nc1ccc(-c2nc3ncccc3o2)c(O)c1	n	n	n	n	21	n	22	21
COCCN(CCOC)Cc1c(O)ccc2c1O/C(=C\c1ccco1)C2=O	n	n	n	n	19	n	23	27
CC1=CC(C)(C)[N+](C)=CN1c1ccccc1	n	n	n	n	n	n	x	x
COCCn1c(-c2cccs2)nc2nc3ccccc3nc21	n	n	n	n	37.7	n	68.5	73.0
O=C(O)c1cc(-c2ccccc2)nc2nc(N3CCCCC3)sc12	n	n	n	x	16	n	44	41
O=C(NCCCN1CCOCC1)c1cc(-c2ccc(Cl)s2)nc2ccccc12	n	n	n	n	n	n	x	x

High-throughput results: PubChem, several laboratories
